Test [1] concerns U-937. Kind of test: Cytotoxicity against human U937 cells at 30 uM after 72 hrs annexin-V propidium iodide method. Format: functional. In outline: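 U937 plated at 0.4×10^6 cells/ml, compound in Me₂SO (final 0.5%). Cells harvested and re-seeded every 24 h in medium with freshly added inhibitor, for 72 h. Viability by annexin V-FITC/propidium iodide two-colour flow cytometry; cells negative for both stains counted viable.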

Test [2] concerns the target T1, Cathepsin G (Mus musculus) (UniProt P28293).
T1 sequence (whole entry): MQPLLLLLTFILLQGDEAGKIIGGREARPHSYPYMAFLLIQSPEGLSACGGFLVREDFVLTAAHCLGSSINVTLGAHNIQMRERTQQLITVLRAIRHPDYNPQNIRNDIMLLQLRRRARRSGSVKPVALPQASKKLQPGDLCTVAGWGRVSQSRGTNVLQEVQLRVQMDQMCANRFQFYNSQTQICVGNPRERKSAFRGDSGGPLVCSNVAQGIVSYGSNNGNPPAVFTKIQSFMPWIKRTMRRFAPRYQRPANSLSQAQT
Briefly: Inhibition of cathepsin G activity in beta-estradiol differentiated mouse EcoM-G cells at 10 uM after 24 hrs in the absence of estradiol. Format: cell-based. In outline: (§1)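 EcoM-G cells seeded without β-estradiol to differentiate. 10 μM compound or vehicle added 24 h after estrogen removal, and aliquots taken over time up to 3 days. CG activity in extracts measured with 1 mM Suc-Ala-Ala-Pro-Phe-pNA, absorbance at 405 nm over 5 min, in 100 mM Tris pH 7.5, 1 M NaCl.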

The target in test [3] is T2, Neutrophil elastase (Homo sapiens, UniProt P08246).
T2 sequence (P08246 whole entry): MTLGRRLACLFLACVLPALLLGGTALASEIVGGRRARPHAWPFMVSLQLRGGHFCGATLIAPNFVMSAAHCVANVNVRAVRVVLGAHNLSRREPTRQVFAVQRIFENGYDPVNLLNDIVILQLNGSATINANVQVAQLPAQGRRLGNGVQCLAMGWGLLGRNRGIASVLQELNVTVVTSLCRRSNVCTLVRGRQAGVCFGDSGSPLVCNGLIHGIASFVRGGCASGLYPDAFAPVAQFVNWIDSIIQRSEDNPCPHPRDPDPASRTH
Briefly: Blockade of neutrophil elastase processing in human U937 cells after 7 days by fluorogenic substrate cleavage assay. Format: cell-based, U-937. The procedure, abridged: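 U937 seeded at 1×10^5 cells/ml with vehicle or inhibitor, passaged and diluted 10-fold into fresh medium with compound on days 3 and 5, harvested day 7. Cells washed and lysed in 20 mM Tris pH 7.5, 100 mM NaCl, 0.2% NP-40. NE rate measured with 400 μM MeOSuc-AAPV-AMC (ex 370/em 450 nm, 10 min). % inhibition vs vehicle, four wells per point.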

Test [4] addresses T3, Neutrophil elastase (Mus musculus, UniProt Q3UP87).
T3 sequence (Q3UP87 whole entry): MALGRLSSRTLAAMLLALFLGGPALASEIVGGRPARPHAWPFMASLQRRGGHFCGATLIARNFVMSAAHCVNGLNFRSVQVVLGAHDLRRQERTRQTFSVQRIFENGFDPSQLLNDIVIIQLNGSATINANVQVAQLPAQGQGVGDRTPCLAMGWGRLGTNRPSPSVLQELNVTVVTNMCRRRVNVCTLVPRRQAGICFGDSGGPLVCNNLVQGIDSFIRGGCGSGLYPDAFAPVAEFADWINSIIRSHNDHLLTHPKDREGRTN
Kind of test: Inhibition of neutrophil elastase activation in beta-estradiol differentiated mouse EcoM-G cells after 24 hrs. Type of test: cell-based. In outline:
(§2)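 EcoM-G cells (cultures <3 months old) washed and seeded at 0.5×10^6 cells/ml without β-estradiol. After 24 h, compound added in Me₂SO (final 0.5%), then cells differentiated a further 24 h, harvested and lysed. NE assayed with 400 μM MeOSuc-AAPV-AMC, CG with 1 mM Suc-AAPF-pNA (405 nm, 5 min), Pr-3 with 10 μM internally quenched substrate (ex 328/em 393 nm), all from the same lysates. IC50 from four-parameter Hill fit.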

A further test addresses Procathepsin L (Homo sapiens, UniProt P07711). Briefly: Inhibition of human recombinant cathepsin L after 10 mins.
Test [5] addresses T4, Neutrophil elastase (Homo sapiens) (UniProt P08246).
T4 sequence (whole entry): T2 sequence (P08246 whole entry)
The conditions noted are these: U-937, 1 uM.

For the next test, the target named is Cathepsin S (Homo sapiens, UniProt P25774). Briefly: Inhibition of human recombinant cathepsin S after 10 mins.
For another test, the target named is T5, Cathepsin G (Homo sapiens, UniProt P08311).
T5 sequence (P08311 whole entry): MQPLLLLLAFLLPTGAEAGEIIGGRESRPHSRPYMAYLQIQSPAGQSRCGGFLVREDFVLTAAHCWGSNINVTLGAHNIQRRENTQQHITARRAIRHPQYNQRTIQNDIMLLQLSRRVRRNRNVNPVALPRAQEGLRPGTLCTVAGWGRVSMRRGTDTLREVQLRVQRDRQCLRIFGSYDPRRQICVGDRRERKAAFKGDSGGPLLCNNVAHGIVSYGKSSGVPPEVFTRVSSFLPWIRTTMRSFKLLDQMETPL
Briefly: Inhibition of cathepsin G in human U937 cells. Format: cell-based, U-937.

Test [6] deals with T6, Myeloblastin (Homo sapiens, UniProt P24158).
T6 sequence (P24158 whole entry): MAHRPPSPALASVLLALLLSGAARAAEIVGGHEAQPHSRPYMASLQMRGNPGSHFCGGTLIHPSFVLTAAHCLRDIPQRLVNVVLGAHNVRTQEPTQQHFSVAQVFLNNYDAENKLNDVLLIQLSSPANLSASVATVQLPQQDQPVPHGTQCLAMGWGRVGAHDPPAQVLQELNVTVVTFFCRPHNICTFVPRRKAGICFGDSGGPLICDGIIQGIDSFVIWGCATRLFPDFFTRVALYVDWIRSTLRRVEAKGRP
Kind of test: Inhibition of proteinase-3 in human U937 cells. Format: cell-based, U-937.

Test [7] has as its system U-937. Briefly: Effect on neutrophil elastase protein expression in human U937 cells at 30 uM after 7 days by Western blot. Format: functional, cell-based. (In western blotting, separated proteins are transferred to a membrane and probed.)
The target of test [8] is T1, Cathepsin G (Mus musculus). Kind of test: Inhibition of cathepsin G activity in beta-estradiol differentiated mouse EcoM-G cells at 10 uM after 3 days in the absence of estradiol. Type of test: cell-based. The procedure, abridged:
as §1

Test [9] concerns the target T7, Myeloblastin (Mus musculus, UniProt Q61096).
T7 sequence (Q61096 whole entry): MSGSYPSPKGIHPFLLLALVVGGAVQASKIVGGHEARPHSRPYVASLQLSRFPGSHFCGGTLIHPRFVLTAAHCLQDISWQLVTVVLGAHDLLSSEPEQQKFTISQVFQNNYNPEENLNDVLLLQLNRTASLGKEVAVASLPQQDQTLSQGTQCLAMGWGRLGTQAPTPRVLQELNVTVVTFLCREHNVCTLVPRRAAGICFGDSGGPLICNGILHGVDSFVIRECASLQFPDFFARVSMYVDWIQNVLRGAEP
Kind of test: Inhibition of proteinase-3 activation in beta-estradiol differentiated mouse EcoM-G cells after 24 hrs. Type of test: cell-based. In outline: as §2

A further test has as its target Cathepsin B (Homo sapiens, UniProt P07858). Kind of test: Inhibition of human recombinant cathepsin B after 10 mins.
For test [10], the target named is T8, Neutrophil elastase (Mus musculus) (UniProt Q3UP87).
T8 sequence (whole entry): T3 sequence (Q3UP87 whole entry)
The conditions noted are these: EcoM-G, 1 uM.

The structures appear in SMILES notation. The source made the active and inactive calls. The rule behind the calls is not given here.

Chain of Cathepsin S (P25774 whole entry): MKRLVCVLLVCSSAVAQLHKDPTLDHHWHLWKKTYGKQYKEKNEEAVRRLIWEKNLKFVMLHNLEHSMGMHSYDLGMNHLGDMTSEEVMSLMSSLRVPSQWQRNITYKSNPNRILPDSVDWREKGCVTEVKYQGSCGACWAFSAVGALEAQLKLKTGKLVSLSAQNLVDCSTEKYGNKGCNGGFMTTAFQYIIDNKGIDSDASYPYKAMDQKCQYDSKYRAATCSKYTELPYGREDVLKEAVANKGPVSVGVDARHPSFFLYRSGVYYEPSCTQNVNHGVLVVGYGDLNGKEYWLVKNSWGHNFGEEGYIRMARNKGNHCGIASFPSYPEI
Chain of Procathepsin L (P07711 whole entry): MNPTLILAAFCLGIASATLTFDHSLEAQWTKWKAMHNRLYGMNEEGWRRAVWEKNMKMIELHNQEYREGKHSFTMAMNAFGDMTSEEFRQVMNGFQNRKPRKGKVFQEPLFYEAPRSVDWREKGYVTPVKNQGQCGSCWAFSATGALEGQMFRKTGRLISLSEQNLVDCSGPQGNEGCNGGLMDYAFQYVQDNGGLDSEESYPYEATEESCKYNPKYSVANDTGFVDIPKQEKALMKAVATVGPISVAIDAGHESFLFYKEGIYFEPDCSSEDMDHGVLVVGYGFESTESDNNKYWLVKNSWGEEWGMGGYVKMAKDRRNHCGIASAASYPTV

One may read the IC50 as the midpoint of a concentration-inhibition curve. For orientation: inhibition means the percentage by which the read-out fell short of the control. `N#C[C@@]1(NC(=O)[C@@H](N)Cc2cccs2)C[C@@H]1c1ccccc1.O=C(O)C(F)(F)F` showed an Activity with U-937 [1] of 100%. For the same molecule, the outcome in test [2] and in test [8] was Active. In addition, the IC50 was 0.22 µM on Neutrophil elastase [3]; 0.16 µM against Neutrophil elastase [4]; 5.4 µM on Procathepsin L; 5.9 µM at Cathepsin S; > 50 µM against Cathepsin G; > 50 µM against Myeloblastin [6]. Further, the IC50 against Myeloblastin [9] was 0.14 µM; at Cathepsin B it was > 50 µM. The inhibition in test [5] and in test [10] was > 90% each time. Besides, the outcome in the test on U-937 [7] was inactive.

For the origin of these results see ChEMBL document CHEMBL1156470, “Inhibition of the activation of multiple serine proteases with a cathepsin C inhibitor requires sustained exposure to prevent pro-enzyme processing” (J Biol Chem, 2007).
